Tested on: HEK-293T
Experiment: Multiplex assay against HEK293T;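 on Population Tubulin-Different-Phenotype (%): share of the cells with healthy nuclei that show this phenotype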
Format: toxicity, cell-based
Details: human
How it was run: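 Hoechst33342, BioTracker Green Microtubule Cytoskeleton Dye, MitoTracker Red and Annexin V Alexa Fluor 680 were added to live cells at seeding, and imaging on a CQ1 microscope at 37°C and 5% CO2 followed compound addition. Gating by CellPathfinder machine learning separated cells into Hoechst high-intensity objects or normal cells, then normal cells into healthy, pyknosed or fragmented nuclei, then pyknosed cells into mitotic or apoptotic. Per cents of healthy-nucleus cells are reported for the tubulin, mitochondrial-mass and membrane-permeability phenotypes.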

[1] = 12 h, 1 µM, compound concentration 1 uM, replicate 1
[2] = 12 h, 1 µM, compound concentration 1 uM, replicate 2
[3] = 12 h, 10 µM, compound concentration 10 uM, replicate 1
[4] = 12 h, 10 µM, compound concentration 10 uM, replicate 2
[5] = 24 h, 1 µM, compound concentration 1 uM, replicate 1
[6] = 24 h, 1 µM, compound concentration 1 uM, replicate 2
[7] = 24 h, 10 µM, compound concentration 10 uM, replicate 1
[8] = 24 h, 10 µM, compound concentration 10 uM, replicate 2
[9] = 48 h, 1 µM, compound concentration 1 uM, replicate 1
[10] = 48 h, 1 µM, compound concentration 1 uM, replicate 2
[11] = 48 h, 10 µM, compound concentration 10 uM, replicate 1
[12] = 48 h, 10 µM, compound concentration 10 uM, replicate 2

`CCn1c(=O)c(-c2ccc(-c3cncs3)cc2Cl)cc2cnc(Nc3ccc(N4CCN(C)CC4)cc3)nc21` was tested, and the “Population Apoptotic (%)” value [1] was 34%, the “Population Fragmented Nuclei (%)” value [1] was 7% and the “Population Healthy Nuclei (%)” value [1] was 46%. For the same compound, the “Population Hoechst High Intensity Objects (%)” value [1] was 14%, the “Population Membrane Permeable-Phenotype (%)” value [1] was 2% and the “Population Mitochondria Different-Phenotype (%)” value [1] was 79%. For the same compound, the “Population Mitotic Cells (%)” value [1] was 65%, the “Population Normal (%)” value [1] was 85% and the “Population Pyknosed Nuclei (%)” value [1] was 46%. For the same compound, the “Population Tubulin-Different-Phenotype (%)” value [1] was 55%, the “Total Cell Count” value [1] was 232 and the “Population Apoptotic (%)” value [2] was 10%. The “Population Fragmented Nuclei (%)” value [2] was 5%, the “Population Healthy Nuclei (%)” value [2] was 48% and the “Population Hoechst High Intensity Objects (%)” value [2] was 2%. For the same compound, the “Population Membrane Permeable-Phenotype (%)” value [2] was 9%, the “Population Mitochondria Different-Phenotype (%)” value [2] was 13% and the “Population Mitotic Cells (%)” value [2] was 89%. The “Population Normal (%)” value [2] was 97%, the “Population Pyknosed Nuclei (%)” value [2] was 45% and the “Population Tubulin-Different-Phenotype (%)” value [2] was 18%. For the same compound, the “Total Cell Count” value [2] was 288, the “Population Apoptotic (%)” value [3] was 52% and the “Population Fragmented Nuclei (%)” value [3] was 47%. For the same compound, the “Population Healthy Nuclei (%)” value [3] was 21%, the “Population Hoechst High Intensity Objects (%)” value [3] was 62% and the “Population Membrane Permeable-Phenotype (%)” value [3] was 5%. The “Population Mitochondria Different-Phenotype (%)” value [3] was 93%, the “Population Mitotic Cells (%)” value [3] was 47% and the “Population Normal (%)” value [3] was 37%. The “Population Pyknosed Nuclei (%)” value [3] was 30%, the “Population Tubulin-Different-Phenotype (%)” value [3] was 93% and the “Total Cell Count” value [3] was 1090. For the same compound, the “Population Apoptotic (%)” value [4] was 15%, the “Population Fragmented Nuclei (%)” value [4] was 7% and the “Population Healthy Nuclei (%)” value [4] was 55%. The “Population Hoechst High Intensity Objects (%)” value [4] was 4%, the “Population Membrane Permeable-Phenotype (%)” value [4] was 20% and the “Population Mitochondria Different-Phenotype (%)” value [4] was 16%. The “Population Mitotic Cells (%)” value [4] was 84%, the “Population Normal (%)” value [4] was 95% and the “Population Pyknosed Nuclei (%)” value [4] was 37%. The “Population Tubulin-Different-Phenotype (%)” value [4] was 38%, the “Total Cell Count” value [4] was 174 and the “Population Apoptotic (%)” value [5] was 57%. For the same compound, the “Population Fragmented Nuclei (%)” value [5] was 11%, the “Population Healthy Nuclei (%)” value [5] was 42% and the “Population Hoechst High Intensity Objects (%)” value [5] was 14%. For the same compound, the “Population Membrane Permeable-Phenotype (%)” value [5] was 2%, the “Population Mitochondria Different-Phenotype (%)” value [5] was 55% and the “Population Mitotic Cells (%)” value [5] was 42%. The “Population Normal (%)” value [5] was 85%, the “Population Pyknosed Nuclei (%)” value [5] was 45% and the “Population Tubulin-Different-Phenotype (%)” value [5] was 45%. The “Total Cell Count” value [5] was 233, the “Population Apoptotic (%)” value [6] was 12% and the “Population Fragmented Nuclei (%)” value [6] was 4%. The “Population Healthy Nuclei (%)” value [6] was 65%, the “Population Hoechst High Intensity Objects (%)” value [6] was 1% and the “Population Membrane Permeable-Phenotype (%)” value [6] was 8%. The “Population Mitochondria Different-Phenotype (%)” value [6] was 15%, the “Population Mitotic Cells (%)” value [6] was 87% and the “Population Normal (%)” value [6] was 98%. For the same compound, the “Population Pyknosed Nuclei (%)” value [6] was 29%, the “Population Tubulin-Different-Phenotype (%)” value [6] was 31% and the “Total Cell Count” value [6] was 358. For the same compound, the “Population Apoptotic (%)” value [7] was 59%, the “Population Fragmented Nuclei (%)” value [7] was 59% and the “Population Healthy Nuclei (%)” value [7] was 8%. The “Population Hoechst High Intensity Objects (%)” value [7] was 71%, the “Population Membrane Permeable-Phenotype (%)” value [7] was 0% and the “Population Mitochondria Different-Phenotype (%)” value [7] was 92%. For the same compound, the “Population Mitotic Cells (%)” value [7] was 40%, the “Population Normal (%)” value [7] was 28% and the “Population Pyknosed Nuclei (%)” value [7] was 31%. For the same compound, the “Population Tubulin-Different-Phenotype (%)” value [7] was 97%, the “Total Cell Count” value [7] was 1552 and the “Population Apoptotic (%)” value [8] was 30%. The “Population Fragmented Nuclei (%)” value [8] was 11%, the “Population Healthy Nuclei (%)” value [8] was 57% and the “Population Hoechst High Intensity Objects (%)” value [8] was 4%. The “Population Membrane Permeable-Phenotype (%)” value [8] was 15%, the “Population Mitochondria Different-Phenotype (%)” value [8] was 39% and the “Population Mitotic Cells (%)” value [8] was 69%. The “Population Normal (%)” value [8] was 95%, the “Population Tubulin-Different-Phenotype (%)” value [8] was 64% and the “Total Cell Count” value [8] was 177. For the same compound, the “Population Apoptotic (%)” value [9] was 50%, the “Population Fragmented Nuclei (%)” value [9] was 14% and the “Population Healthy Nuclei (%)” value [9] was 57%. For the same compound, the “Population Hoechst High Intensity Objects (%)” value [9] was 13%, the “Population Membrane Permeable-Phenotype (%)” value [9] was 3% and the “Population Mitochondria Different-Phenotype (%)” value [9] was 33%. The “Population Mitotic Cells (%)” value [9] was 49%, the “Population Normal (%)” value [9] was 86% and the “Population Pyknosed Nuclei (%)” value [9] was 28%. The “Population Tubulin-Different-Phenotype (%)” value [9] was 36%, the “Total Cell Count” value [9] was 308 and the “Population Apoptotic (%)” value [10] was 11%. For the same compound, the “Population Fragmented Nuclei (%)” value [10] was 6%, the “Population Healthy Nuclei (%)” value [10] was 80% and the “Population Hoechst High Intensity Objects (%)” value [10] was 3%. For the same compound, the “Population Membrane Permeable-Phenotype (%)” value [10] was 7%, the “Population Mitochondria Different-Phenotype (%)” value [10] was 4% and the “Population Mitotic Cells (%)” value [10] was 88%. For the same compound, the “Population Normal (%)” value [10] was 96%, the “Population Pyknosed Nuclei (%)” value [10] was 13% and the “Population Tubulin-Different-Phenotype (%)” value [10] was 29%. For the same compound, the “Total Cell Count” value [10] was 591, the “Population Apoptotic (%)” value [11] was 64% and the “Population Fragmented Nuclei (%)” value [11] was 72%. For the same compound, the “Population Healthy Nuclei (%)” value [11] was 6%, the “Population Hoechst High Intensity Objects (%)” value [11] was 74% and the “Population Membrane Permeable-Phenotype (%)” value [11] was 0%. The “Population Mitochondria Different-Phenotype (%)” value [11] was 84%, the “Population Mitotic Cells (%)” value [11] was 35% and the “Population Normal (%)” value [11] was 25%. The “Population Pyknosed Nuclei (%)” value [11] was 20%, the “Population Tubulin-Different-Phenotype (%)” value [11] was 75% and the “Total Cell Count” value [11] was 1798. For the same compound, the “Population Apoptotic (%)” value [12] was 36%, the “Population Fragmented Nuclei (%)” value [12] was 8% and the “Population Healthy Nuclei (%)” value [12] was 70%. The “Population Hoechst High Intensity Objects (%)” value [12] was 4%, the “Population Membrane Permeable-Phenotype (%)” value [12] was 9% and the “Population Mitochondria Different-Phenotype (%)” value [12] was 25%. The “Population Mitotic Cells (%)” value [12] was 63%, the “Population Normal (%)” value [12] was 95% and the “Population Tubulin-Different-Phenotype (%)” value [12] was 63%. The “Total Cell Count” value [12] was 238.
